# Data as given in ChEMBL document CHEMBL4689842, “EUbOPEN Chemogenomics Library wave 1” (2021).
# Test system: HEK-293T
# Experiment: Multiplex assay against HEK293T;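 as to Population Tubulin-Different-Phenotype (%): share of the cells with healthy nuclei that show this phenotype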
# Assay type: toxicity, cell-based
# Details: human
# Outline: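 Live cells carried four stains from seeding: Hoechst33342, BioTracker Green Microtubule Cytoskeleton Dye, MitoTracker Red and Annexin V Alexa Fluor 680. They were imaged on a CQ1 microscope at 37°C and 5% CO2 after compound addition. Using CellPathfinder machine-learning gating, cells were split into Hoechst high-intensity objects or normal cells, normal cells into healthy, pyknosed or fragmented nuclei, and pyknosed cells into mitotic or apoptotic; tubulin, mitochondrial-mass and membrane-permeability phenotypes are per cents of healthy-nucleus cells.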
# [1] = 12 h, 1 µM, compound concentration 1 uM, replicate 1
# [2] = 12 h, 1 µM, compound concentration 1 uM, replicate 2
# [3] = 12 h, 10 µM, compound concentration 10 uM, replicate 1
# [4] = 12 h, 10 µM, compound concentration 10 uM, replicate 2
# [5] = 24 h, 1 µM, compound concentration 1 uM, replicate 1
# [6] = 24 h, 1 µM, compound concentration 1 uM, replicate 2
# [7] = 24 h, 10 µM, compound concentration 10 uM, replicate 1
# [8] = 24 h, 10 µM, compound concentration 10 uM, replicate 2
# [9] = 48 h, 1 µM, compound concentration 1 uM, replicate 1
# [10] = 48 h, 1 µM, compound concentration 1 uM, replicate 2
# [11] = 48 h, 10 µM, compound concentration 10 uM, replicate 1
# [12] = 48 h, 10 µM, compound concentration 10 uM, replicate 2
compound,measurement,setting,value
C=CC(=O)Nc1cccc(C(=O)Nc2ccc(Nc3cc(-c4[nH]c(SC)nc4C)ccn3)cc2)c1,Population Apoptotic (%),[1],48%
same,Population Fragmented Nuclei (%),[1],16%
same,Population Healthy Nuclei (%),[1],29%
same,Population Hoechst High Intensity Objects (%),[1],14%
same,Population Membrane Permeable-Phenotype (%),[1],4%
same,Population Mitochondria Different-Phenotype (%),[1],80%
same,Population Mitotic Cells (%),[1],51%
same,Population Normal (%),[1],85%
same,Population Pyknosed Nuclei (%),[1],54%
same,Population Tubulin-Different-Phenotype (%),[1],54%
same,Total Cell Count,[1],327
same,Population Apoptotic (%),[2],5%
same,Population Fragmented Nuclei (%),[2],7%
same,Population Healthy Nuclei (%),[2],45%
same,Population Hoechst High Intensity Objects (%),[2],5%
same,Population Membrane Permeable-Phenotype (%),[2],2%
same,Population Mitochondria Different-Phenotype (%),[2],24%
same,Population Mitotic Cells (%),[2],94%
same,Population Normal (%),[2],94%
same,Population Pyknosed Nuclei (%),[2],47%
same,Population Tubulin-Different-Phenotype (%),[2],17%
same,Total Cell Count,[2],190
same,Population Apoptotic (%),[3],48%
same,Population Fragmented Nuclei (%),[3],18%
same,Population Healthy Nuclei (%),[3],30%
same,Population Hoechst High Intensity Objects (%),[3],14%
same,Population Membrane Permeable-Phenotype (%),[3],20%
same,Population Mitochondria Different-Phenotype (%),[3],83%
same,Population Mitotic Cells (%),[3],51%
same,Population Normal (%),[3],85%
same,Population Pyknosed Nuclei (%),[3],51%
same,Population Tubulin-Different-Phenotype (%),[3],70%
same,Total Cell Count,[3],210
same,Population Apoptotic (%),[4],29%
same,Population Fragmented Nuclei (%),[4],4%
same,Population Healthy Nuclei (%),[4],29%
same,Population Hoechst High Intensity Objects (%),[4],6%
same,Population Membrane Permeable-Phenotype (%),[4],19%
same,Population Mitochondria Different-Phenotype (%),[4],34%
same,Population Mitotic Cells (%),[4],70%
same,Population Normal (%),[4],93%
same,Population Pyknosed Nuclei (%),[4],65%
same,Population Tubulin-Different-Phenotype (%),[4],82%
same,Total Cell Count,[4],240
same,Population Apoptotic (%),[5],48%
same,Population Fragmented Nuclei (%),[5],15%
same,Population Healthy Nuclei (%),[5],35%
same,Population Hoechst High Intensity Objects (%),[5],17%
same,Population Membrane Permeable-Phenotype (%),[5],3%
same,Population Mitochondria Different-Phenotype (%),[5],58%
same,Population Mitotic Cells (%),[5],51%
same,Population Normal (%),[5],82%
same,Population Pyknosed Nuclei (%),[5],49%
same,Population Tubulin-Different-Phenotype (%),[5],48%
same,Total Cell Count,[5],365
same,Population Apoptotic (%),[6],13%
same,Population Fragmented Nuclei (%),[6],5%
same,Population Healthy Nuclei (%),[6],64%
same,Population Hoechst High Intensity Objects (%),[6],1%
same,Population Membrane Permeable-Phenotype (%),[6],10%
same,Population Mitochondria Different-Phenotype (%),[6],16%
same,Population Mitotic Cells (%),[6],86%
same,Population Normal (%),[6],98%
same,Population Pyknosed Nuclei (%),[6],30%
same,Population Tubulin-Different-Phenotype (%),[6],34%
same,Total Cell Count,[6],227
same,Population Apoptotic (%),[7],48%
same,Population Fragmented Nuclei (%),[7],20%
same,Population Healthy Nuclei (%),[7],40%
same,Population Hoechst High Intensity Objects (%),[7],18%
same,Population Membrane Permeable-Phenotype (%),[7],5%
same,Population Mitochondria Different-Phenotype (%),[7],80%
same,Population Mitotic Cells (%),[7],52%
same,Population Normal (%),[7],81%
same,Population Pyknosed Nuclei (%),[7],39%
same,Population Tubulin-Different-Phenotype (%),[7],72%
same,Total Cell Count,[7],233
same,Population Apoptotic (%),[8],31%
same,Population Fragmented Nuclei (%),[8],5%
same,Population Healthy Nuclei (%),[8],51%
same,Population Hoechst High Intensity Objects (%),[8],5%
same,Population Membrane Permeable-Phenotype (%),[8],19%
same,Population Mitochondria Different-Phenotype (%),[8],34%
same,Population Mitotic Cells (%),[8],68%
same,Population Normal (%),[8],94%
same,Population Pyknosed Nuclei (%),[8],43%
same,Population Tubulin-Different-Phenotype (%),[8],81%
same,Total Cell Count,[8],284
same,Population Apoptotic (%),[9],38%
same,Population Fragmented Nuclei (%),[9],17%
same,Population Healthy Nuclei (%),[9],36%
same,Population Hoechst High Intensity Objects (%),[9],16%
same,Population Membrane Permeable-Phenotype (%),[9],6%
same,Population Mitochondria Different-Phenotype (%),[9],34%
same,Population Mitotic Cells (%),[9],61%
same,Population Normal (%),[9],83%
same,Population Pyknosed Nuclei (%),[9],45%
same,Population Tubulin-Different-Phenotype (%),[9],38%
same,Total Cell Count,[9],393
same,Population Apoptotic (%),[10],12%
same,Population Fragmented Nuclei (%),[10],7%
same,Population Healthy Nuclei (%),[10],78%
same,Population Hoechst High Intensity Objects (%),[10],2%
same,Population Membrane Permeable-Phenotype (%),[10],10%
same,Population Mitochondria Different-Phenotype (%),[10],8%
same,Population Mitotic Cells (%),[10],87%
same,Population Normal (%),[10],97%
same,Population Pyknosed Nuclei (%),[10],13%
same,Population Tubulin-Different-Phenotype (%),[10],26%
same,Total Cell Count,[10],435
same,Population Apoptotic (%),[11],52%
same,Population Fragmented Nuclei (%),[11],15%
same,Population Healthy Nuclei (%),[11],43%
same,Population Hoechst High Intensity Objects (%),[11],14%
same,Population Membrane Permeable-Phenotype (%),[11],4%
same,Population Mitochondria Different-Phenotype (%),[11],54%
same,Population Mitotic Cells (%),[11],47%
same,Population Normal (%),[11],85%
same,Population Pyknosed Nuclei (%),[11],40%
same,Population Tubulin-Different-Phenotype (%),[11],69%
same,Total Cell Count,[11],271
same,Population Apoptotic (%),[12],25%
same,Population Fragmented Nuclei (%),[12],8%
same,Population Healthy Nuclei (%),[12],75%
same,Population Hoechst High Intensity Objects (%),[12],3%
same,Population Membrane Permeable-Phenotype (%),[12],19%
same,Population Mitochondria Different-Phenotype (%),[12],14%
same,Population Mitotic Cells (%),[12],74%
same,Population Normal (%),[12],96%
same,Population Pyknosed Nuclei (%),[12],15%
same,Population Tubulin-Different-Phenotype (%),[12],64%
same,Total Cell Count,[12],503
c1cn2cc(-c3ccc4cn[nH]c4c3)nc(Nc3ccc(N4CCOCC4)cc3)c2n1 [ENTOSPLETINIB],Population Apoptotic (%),[1],54%
same,Population Fragmented Nuclei (%),[1],8%
same,Population Healthy Nuclei (%),[1],40%
same,Population Hoechst High Intensity Objects (%),[1],16%
same,Population Membrane Permeable-Phenotype (%),[1],0%
same,Population Mitochondria Different-Phenotype (%),[1],95%
same,Population Mitotic Cells (%),[1],45%
same,Population Normal (%),[1],83%
same,Population Pyknosed Nuclei (%),[1],50%
same,Population Tubulin-Different-Phenotype (%),[1],74%
same,Total Cell Count,[1],207
same,Population Apoptotic (%),[2],22%
same,Population Fragmented Nuclei (%),[2],2%
same,Population Healthy Nuclei (%),[2],36%
same,Population Hoechst High Intensity Objects (%),[2],4%
same,Population Membrane Permeable-Phenotype (%),[2],10%
same,Population Mitochondria Different-Phenotype (%),[2],57%
same,Population Mitotic Cells (%),[2],77%
same,Population Normal (%),[2],95%
same,Population Pyknosed Nuclei (%),[2],60%
same,Population Tubulin-Different-Phenotype (%),[2],57%
same,Total Cell Count,[2],197
same,Population Apoptotic (%),[3],41%
same,Population Fragmented Nuclei (%),[3],77%
same,Population Healthy Nuclei (%),[3],6%
same,Population Hoechst High Intensity Objects (%),[3],27%
same,Population Membrane Permeable-Phenotype (%),[3],8%
same,Population Mitochondria Different-Phenotype (%),[3],89%
same,Population Mitotic Cells (%),[3],58%
same,Population Normal (%),[3],72%
same,Population Pyknosed Nuclei (%),[3],16%
same,Population Tubulin-Different-Phenotype (%),[3],81%
same,Total Cell Count,[3],1068
same,Population Apoptotic (%),[4],35%
same,Population Fragmented Nuclei (%),[4],52%
same,Population Healthy Nuclei (%),[4],8%
same,Population Hoechst High Intensity Objects (%),[4],22%
same,Population Membrane Permeable-Phenotype (%),[4],7%
same,Population Mitochondria Different-Phenotype (%),[4],85%
same,Population Mitotic Cells (%),[4],64%
same,Population Normal (%),[4],77%
same,Population Pyknosed Nuclei (%),[4],38%
same,Population Tubulin-Different-Phenotype (%),[4],85%
same,Total Cell Count,[4],431
same,Population Apoptotic (%),[5],43%
same,Population Fragmented Nuclei (%),[5],6%
same,Population Healthy Nuclei (%),[5],52%
same,Population Hoechst High Intensity Objects (%),[5],15%
same,Population Membrane Permeable-Phenotype (%),[5],6%
same,Population Mitochondria Different-Phenotype (%),[5],93%
same,Population Mitotic Cells (%),[5],56%
same,Population Normal (%),[5],84%
same,Population Pyknosed Nuclei (%),[5],41%
same,Population Tubulin-Different-Phenotype (%),[5],72%
same,Total Cell Count,[5],227
same,Population Apoptotic (%),[6],24%
same,Population Fragmented Nuclei (%),[6],4%
same,Population Healthy Nuclei (%),[6],60%
same,Population Hoechst High Intensity Objects (%),[6],2%
same,Population Membrane Permeable-Phenotype (%),[6],5%
same,Population Mitochondria Different-Phenotype (%),[6],48%
same,Population Mitotic Cells (%),[6],75%
same,Population Normal (%),[6],97%
same,Population Pyknosed Nuclei (%),[6],35%
same,Population Tubulin-Different-Phenotype (%),[6],61%
same,Total Cell Count,[6],259
same,Population Apoptotic (%),[7],33%
same,Population Fragmented Nuclei (%),[7],75%
same,Population Healthy Nuclei (%),[7],8%
same,Population Hoechst High Intensity Objects (%),[7],28%
same,Population Membrane Permeable-Phenotype (%),[7],11%
same,Population Mitochondria Different-Phenotype (%),[7],85%
same,Population Mitotic Cells (%),[7],66%
same,Population Normal (%),[7],71%
same,Population Pyknosed Nuclei (%),[7],15%
same,Population Tubulin-Different-Phenotype (%),[7],75%
same,Total Cell Count,[7],988
same,Population Apoptotic (%),[8],40%
same,Population Fragmented Nuclei (%),[8],51%
same,Population Healthy Nuclei (%),[8],12%
same,Population Hoechst High Intensity Objects (%),[8],20%
same,Population Membrane Permeable-Phenotype (%),[8],4%
same,Population Mitochondria Different-Phenotype (%),[8],88%
same,Population Mitotic Cells (%),[8],59%
same,Population Normal (%),[8],79%
same,Population Pyknosed Nuclei (%),[8],35%
same,Population Tubulin-Different-Phenotype (%),[8],93%
same,Total Cell Count,[8],430
same,Population Apoptotic (%),[9],43%
same,Population Fragmented Nuclei (%),[9],10%
same,Population Healthy Nuclei (%),[9],71%
same,Population Hoechst High Intensity Objects (%),[9],7%
same,Population Membrane Permeable-Phenotype (%),[9],1%
same,Population Mitochondria Different-Phenotype (%),[9],56%
same,Population Mitotic Cells (%),[9],56%
same,Population Normal (%),[9],92%
same,Population Pyknosed Nuclei (%),[9],17%
same,Population Tubulin-Different-Phenotype (%),[9],45%
same,Total Cell Count,[9],307
same,Population Apoptotic (%),[10],18%
same,Population Fragmented Nuclei (%),[10],6%
same,Population Healthy Nuclei (%),[10],74%
same,Population Hoechst High Intensity Objects (%),[10],2%
same,Population Membrane Permeable-Phenotype (%),[10],5%
same,Population Mitochondria Different-Phenotype (%),[10],21%
same,Population Mitotic Cells (%),[10],81%
same,Population Normal (%),[10],97%
same,Population Pyknosed Nuclei (%),[10],19%
same,Population Tubulin-Different-Phenotype (%),[10],55%
same,Total Cell Count,[10],378
same,Population Apoptotic (%),[11],23%
same,Population Fragmented Nuclei (%),[11],64%
same,Population Healthy Nuclei (%),[11],18%
same,Population Hoechst High Intensity Objects (%),[11],25%
same,Population Membrane Permeable-Phenotype (%),[11],6%
same,Population Mitochondria Different-Phenotype (%),[11],43%
same,Population Mitotic Cells (%),[11],76%
same,Population Normal (%),[11],74%
same,Population Pyknosed Nuclei (%),[11],16%
same,Population Tubulin-Different-Phenotype (%),[11],57%
same,Total Cell Count,[11],913
same,Population Apoptotic (%),[12],26%
same,Population Fragmented Nuclei (%),[12],47%
same,Population Healthy Nuclei (%),[12],25%
same,Population Hoechst High Intensity Objects (%),[12],20%
same,Population Membrane Permeable-Phenotype (%),[12],4%
same,Population Mitochondria Different-Phenotype (%),[12],71%
same,Population Mitotic Cells (%),[12],73%
same,Population Normal (%),[12],79%
same,Population Pyknosed Nuclei (%),[12],27%
same,Population Tubulin-Different-Phenotype (%),[12],93%
same,Total Cell Count,[12],444
